In ChEMBL document CHEMBL3739379, “Anti-Candida activity and cytotoxicity of a large library of new N-substituted-1,3-thiazolidin-4-one derivatives” (Eur J Med Chem, 2016) one finds MIC data, which are given here for ten compounds.

Structures are written as SMILES. Converted amounts (≈) assume the structure as drawn.

Holding throughout (type): functional
In one assay the test system is Enterococcus faecalis. The assay is described as follows: Antibacterial activity against […] faecalis after 18 to 22 hrs by broth microdilution method. The essentials:
(§1)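 Broth microdilution per NCCLS in Mueller-Hinton II broth; isolates subcultured for purity. Compounds dissolved in DMSO, serial dilutions 256 to 0.5 µg/mL; inoculum 10^5/mL. Controls: organism without compound, medium only. Incubation 18 to 22 h at 35 °C. MIC is the lowest concentration giving complete growth inhibition, read by unaided eye.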

For the next assay, the system named is Candida albicans. Briefly: Antifungal activity against Candida albicans clinical isolate after 24 hrs by sabouraud dextrose broth based microdilution method. The essentials: (§2)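 Clinical isolates identified by conventional methods and subcultured for purity. Broth microdilution per NCCLS in Sabouraud dextrose broth; compounds dissolved in DMSO and serially diluted; inoculum 10^3/mL. Controls: fungi without compound, medium only. Incubated 24 h at 37 °C. MIC is the lowest concentration with complete growth inhibition by unaided eye. Values are geometric means over isolates per species.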

The subject of the next assay is Staphylococcus aureus. The assay is described as follows: Antibacterial activity against Staphylococcus aureus after 18 to 22 hrs by broth microdilution method. The essentials:
as §1

Another assay concerns Escherichia coli. The assay is described as follows: Antibacterial activity against Escherichia coli at after 18 to 22 hrs by broth microdilution method. The method in brief: as §1
Another assay concerns [Candida] sake. Briefly: Antifungal activity against Candida sake clinical isolate after 24 hrs by sabouraud dextrose broth based microdilution method. As to conditions: Fermentozyma sake. The method in brief: as §2
A further assay concerns Staphylococcus warneri. Briefly: Antibacterial activity against Staphylococcus warneri after 18 to 22 hrs by broth microdilution method. The essentials:
as §1

In another assay the test system is Candida parapsilosis. The assay is described as follows: Antifungal activity against Candida parapsilosis clinical isolate after 24 hrs by sabouraud dextrose broth based microdilution method. To be noted: Lodderomyces parapsilosis. The method in brief: as §2
The next assay relates to Candida tropicalis. Briefly: Antifungal activity against Candida tropicalis clinical isolate after 24 hrs by sabouraud dextrose broth based microdilution method. The essentials: as §2
In a further assay the test system is Proteus mirabilis. The assay is described as follows: Antibacterial activity against Proteus mirabilis after 18 to 22 hrs by broth microdilution method. The method in brief: as §1
A further assay relates to Nakaseomyces glabratus. Briefly: Antifungal activity against Candida glabrata clinical isolate after 24 hrs by sabouraud dextrose broth based microdilution method. The method in brief:
as §2

The subject of assay [1] is Staphylococcus haemolyticus. The assay is described as follows: Antibacterial activity against Staphylococcus haemolyticus after 18 to 22 hrs by broth microdilution method. The essentials: as §1
The test system of another assay is Enterobacter sp. The assay is described as follows: Antibacterial activity against Enterobacter sp. after 18 to 22 hrs by broth microdilution method. The method in brief:
as §1

In the next assay the test system is Pichia kudriavzevii. The assay is described as follows: Antifungal activity against Candida krusei clinical isolate after 24 hrs by sabouraud dextrose broth based microdilution method. The essentials:
as §2

A further assay relates to Klebsiella oxytoca. Briefly: Antibacterial activity against Klebsiella oxytoca after 18 to 22 hrs by broth microdilution method. The essentials: as §1

In the case of `O=C1c2ccccc2C(=O)N1CN1C(=O)CS/C1=N\N=C1CCCCC1`, the minimum inhibitory concentration (MIC) in the assay on Enterococcus faecalis is greater than 256 µg/mL; against Candida albicans, 8 µg/mL (≈ 21.6 µM); against Staphylococcus aureus it was greater than 256 µg/mL; in the assay with Escherichia coli it was greater than 256 µg/mL; in assay [Candida] sake, 32 µg/mL (≈ 86.4 µM); against Staphylococcus warneri, greater than 256 µg/mL. The minimum inhibitory concentration (MIC) in the assay with Candida parapsilosis was 8 µg/mL (≈ 21.6 µM); against Candida tropicalis it was 8 µg/mL (≈ 21.6 µM); in the assay with Proteus mirabilis it was greater than 256 µg/mL; in the assay on Nakaseomyces glabratus it was 16 µg/mL (≈ 43.2 µM); in assay [1] it was greater than 256 µg/mL; against Enterobacter sp. it was greater than 256 µg/mL. Further, the minimal inhibitory concentration (MIC) in the assay on Pichia kudriavzevii is 16 µg/mL (≈ 43.2 µM); in the assay with Klebsiella oxytoca it was greater than 256 µg/mL.

In the case of `O=C1CS/C(=N\N=C2CCCCCCC2)N1Cc1ccc([N+](=O)[O-])cc1`, the MIC is greater than 256 µg/mL with Enterococcus faecalis; 4 µg/mL (≈ 10.7 µM) in the assay on Candida albicans; greater than 256 µg/mL with Staphylococcus aureus; greater than 256 µg/mL against Escherichia coli; 16 µg/mL (≈ 42.7 µM) in [Candida] sake; greater than 256 µg/mL with Staphylococcus warneri. The MIC against Candida parapsilosis is 16 µg/mL (≈ 42.7 µM); in the assay on Candida tropicalis, 8 µg/mL (≈ 21.4 µM); against Proteus mirabilis, greater than 256 µg/mL; with Nakaseomyces glabratus, 16 µg/mL (≈ 42.7 µM); in assay [1] it was greater than 256 µg/mL; against Enterobacter sp. it was greater than 256 µg/mL. Further, the MIC against Pichia kudriavzevii was 16 µg/mL (≈ 42.7 µM); in the assay on Klebsiella oxytoca it was greater than 256 µg/mL.

As for `O=C1CS/C(=N\N=C2CCCCCCC2)N1Cc1cccc2ccccc12`, the MIC against Enterococcus faecalis was greater than 256 µg/mL; against Candida albicans it was 4 µg/mL (≈ 10.5 µM); with Staphylococcus aureus, greater than 256 µg/mL; against Escherichia coli, greater than 256 µg/mL; in assay [Candida] sake it was 4 µg/mL (≈ 10.5 µM); in the assay on Staphylococcus warneri it was greater than 256 µg/mL. For the same compound, the MIC against Candida parapsilosis is 4 µg/mL (≈ 10.5 µM); against Candida tropicalis, 8 µg/mL (≈ 21.1 µM); against Proteus mirabilis, greater than 256 µg/mL; with Nakaseomyces glabratus it was 32 µg/mL (≈ 84.3 µM); in [1], greater than 256 µg/mL; against Enterobacter sp., greater than 256 µg/mL. Besides, the figures for the minimal inhibitory concentration (MIC) with Pichia kudriavzevii and with Klebsiella oxytoca were 4 µg/mL (≈ 10.5 µM) and greater than 256 µg/mL, respectively.

For `CC/C(C)=N/N=C1\SCC(=O)N1Cc1ccc([N+](=O)[O-])cc1`, the MIC in the assay with Enterococcus faecalis is greater than 256 µg/mL; in the assay on Candida albicans it was 2 µg/mL (≈ 6.24 µM); in the assay on Staphylococcus aureus, greater than 256 µg/mL; against Escherichia coli, greater than 256 µg/mL; in [Candida] sake it was 8 µg/mL (≈ 25 µM); against Staphylococcus warneri, greater than 256 µg/mL. The MIC is 2 µg/mL (≈ 6.24 µM) against Candida parapsilosis; 128 µg/mL (≈ 400 µM) with Candida tropicalis; greater than 256 µg/mL against Proteus mirabilis; 2 µg/mL (≈ 6.24 µM) against Nakaseomyces glabratus; greater than 256 µg/mL in [1]; greater than 256 µg/mL against Enterobacter sp.. For the same compound, the MIC is 2 µg/mL (≈ 6.24 µM) against Pichia kudriavzevii and greater than 256 µg/mL against Klebsiella oxytoca.

Take `C/C(=N\N=C1/SCC(=O)N1Cc1cccc2ccccc12)c1ccco1`: the MIC was greater than 256 µg/mL in the assay with Enterococcus faecalis; 32 µg/mL (≈ 88 µM) with Candida albicans; greater than 256 µg/mL with Staphylococcus aureus; greater than 256 µg/mL against Escherichia coli; 4 µg/mL (≈ 11 µM) in [Candida] sake; greater than 256 µg/mL against Staphylococcus warneri. Further, the MIC is 4 µg/mL (≈ 11 µM) with Candida parapsilosis; 128 µg/mL (≈ 352 µM) in the assay with Candida tropicalis; greater than 256 µg/mL against Proteus mirabilis; 32 µg/mL (≈ 88 µM) against Nakaseomyces glabratus; greater than 256 µg/mL in [1]; greater than 256 µg/mL in the assay with Enterobacter sp.. In addition, the MIC in the assay on Pichia kudriavzevii was 4 µg/mL (≈ 11 µM); in the assay on Klebsiella oxytoca it was greater than 256 µg/mL.

As for `CCC(CC)=N/N=C1\SCC(=O)N1Cc1cccc2ccccc12`, the MIC against Enterococcus faecalis is greater than 256 µg/mL; in the assay with Candida albicans it was 2 µg/mL (≈ 5.89 µM); against Staphylococcus aureus, greater than 256 µg/mL; with Escherichia coli it was greater than 256 µg/mL; in assay [Candida] sake it was 2 µg/mL (≈ 5.89 µM); in the assay on Staphylococcus warneri, greater than 256 µg/mL. Also, the MIC with Candida parapsilosis is 16 µg/mL (≈ 47.1 µM); against Candida tropicalis, 2 µg/mL (≈ 5.89 µM); against Proteus mirabilis it was greater than 256 µg/mL; in the assay on Nakaseomyces glabratus it was 16 µg/mL (≈ 47.1 µM); in assay [1], greater than 256 µg/mL; with Enterobacter sp., greater than 256 µg/mL. The MIC against Pichia kudriavzevii was 16 µg/mL (≈ 47.1 µM); in the assay with Klebsiella oxytoca, greater than 256 µg/mL.

Regarding `C/C(=N\N=C1/SCC(=O)N1Cc1ccc([N+](=O)[O-])cc1)c1ccco1`, the MIC in the assay with Enterococcus faecalis is greater than 256 µg/mL; against Candida albicans it was 32 µg/mL (≈ 89.3 µM); with Staphylococcus aureus, greater than 256 µg/mL; against Escherichia coli, greater than 256 µg/mL; in [Candida] sake, 8 µg/mL (≈ 22.3 µM); with Staphylococcus warneri, greater than 256 µg/mL. Moreover, the MIC against Candida parapsilosis was 8 µg/mL (≈ 22.3 µM); against Candida tropicalis, 16 µg/mL (≈ 44.6 µM); in the assay on Proteus mirabilis, greater than 256 µg/mL; with Nakaseomyces glabratus, 32 µg/mL (≈ 89.3 µM); in assay [1], greater than 256 µg/mL; in the assay on Enterobacter sp., greater than 256 µg/mL. Besides, the MIC in the assay with Pichia kudriavzevii was 4 µg/mL (≈ 11.2 µM); against Klebsiella oxytoca, greater than 256 µg/mL.

Turning to `O=C1c2ccccc2C(=O)N1CN1C(=O)CS/C1=N\N=C1CCCCCC1`, the MIC against Enterococcus faecalis is greater than 256 µg/mL; in the assay on Candida albicans it was 4 µg/mL (≈ 10.4 µM); against Staphylococcus aureus it was greater than 256 µg/mL; with Escherichia coli, greater than 256 µg/mL; in assay [Candida] sake, 16 µg/mL (≈ 41.6 µM); against Staphylococcus warneri it was greater than 256 µg/mL. Also, the MIC is 4 µg/mL (≈ 10.4 µM) against Candida parapsilosis; 32 µg/mL (≈ 83.2 µM) in the assay with Candida tropicalis; greater than 256 µg/mL against Proteus mirabilis; 16 µg/mL (≈ 41.6 µM) against Nakaseomyces glabratus; greater than 256 µg/mL in assay [1]; greater than 256 µg/mL with Enterobacter sp.. The MIC was 16 µg/mL (≈ 41.6 µM) against Pichia kudriavzevii and greater than 256 µg/mL against Klebsiella oxytoca.

As for `CC1CCC/C1=N\N=C1/SCC(=O)N1Cc1cccc2ccccc12` (stereo not given), the MIC against Enterococcus faecalis was greater than 256 µg/mL; in the assay with Candida albicans it was 4 µg/mL (≈ 11.4 µM); in the assay with Staphylococcus aureus, greater than 256 µg/mL; against Escherichia coli, greater than 256 µg/mL; in assay [Candida] sake, 2 µg/mL (≈ 5.69 µM); in the assay with Staphylococcus warneri, greater than 256 µg/mL. Moreover, the MIC with Candida parapsilosis was 8 µg/mL (≈ 22.8 µM); against Candida tropicalis, 2 µg/mL (≈ 5.69 µM); in the assay on Proteus mirabilis, greater than 256 µg/mL; in the assay with Nakaseomyces glabratus, 32 µg/mL (≈ 91 µM); in assay [1], greater than 256 µg/mL; against Enterobacter sp., greater than 256 µg/mL. In addition, the figures for the MIC against Pichia kudriavzevii and against Klebsiella oxytoca were 2 µg/mL (≈ 5.69 µM) and greater than 256 µg/mL, respectively.

For `CC(C)=N/N=C1\SCC(=O)N1Cc1cccc2ccccc12`, the minimal inhibitory concentration (MIC) was greater than 256 µg/mL against Enterococcus faecalis; 4 µg/mL (≈ 12.8 µM) with Candida albicans; greater than 256 µg/mL with Staphylococcus aureus; greater than 256 µg/mL against Escherichia coli; 2 µg/mL (≈ 6.42 µM) in [Candida] sake; greater than 256 µg/mL against Staphylococcus warneri. Moreover, the MIC against Candida parapsilosis was 2 µg/mL (≈ 6.42 µM); with Candida tropicalis, 2 µg/mL (≈ 6.42 µM); with Proteus mirabilis, greater than 256 µg/mL; against Nakaseomyces glabratus, 4 µg/mL (≈ 12.8 µM); in assay [1] it was greater than 256 µg/mL; with Enterobacter sp. it was greater than 256 µg/mL. Further, the MIC in the assay on Pichia kudriavzevii was 2 µg/mL (≈ 6.42 µM); in the assay with Klebsiella oxytoca, greater than 256 µg/mL.
